MrgX1 PAM = human MrgX1 positive allosteric modulation, primary screen; Q96LB2; B-score at 10 µM; 0.63% of 310,000 active; MrgX1-HEK293, Fluo-4 calcium flux, FDSS; active compounds read high;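 active = plate-corrected calcium response at least 3 library SD above typical, normal starting fluorescence, not activating the receptor alone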;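 note: compound read alongside a low EC10 to EC30 dose of BAM8-22 agonist; peak minus trough fluorescence over baseline measured at the second addition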
Target sequence (Q96LB2 whole entry, looked up): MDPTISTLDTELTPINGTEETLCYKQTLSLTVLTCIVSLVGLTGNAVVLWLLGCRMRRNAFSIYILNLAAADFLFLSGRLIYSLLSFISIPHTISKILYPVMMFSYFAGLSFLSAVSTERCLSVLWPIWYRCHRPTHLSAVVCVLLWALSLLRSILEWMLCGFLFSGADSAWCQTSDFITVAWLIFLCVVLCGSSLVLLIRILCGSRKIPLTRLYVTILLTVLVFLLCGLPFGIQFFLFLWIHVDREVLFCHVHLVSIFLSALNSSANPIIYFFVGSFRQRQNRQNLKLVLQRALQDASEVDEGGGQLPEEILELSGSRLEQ
MrgX1 ag = human MrgX1 receptor agonism, primary screen | MrgX1-HEK293 cells, Fluo-4 calcium fluorescence, agonist mode; active compounds read high | B-score at 10 µM | 0.44% of 310,000 active | AID 588627;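 active = calcium response B-score plate-corrected fluorescence ratio at least 3 library SD, with starting fluorescence B-score inside 5 SD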
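times = overnight plating, then 30 min 37 °C plus 30 min room-temperature dye loading | assay system = stable human MrgX1 HEK293 cell line | input = fifteen thousand cells per well | signal = kinetic calcium dye fluorescence, Fluo-4 NW | dosing = compound delivered in addition one of three | read-out = B-scored fluorescence response ratio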
MrgX1 antagonist = blocks BAM8-22 activation of human MrgX1 receptor; AID 588676; Q96LB2; 1.3% of 310,000 active; B-score at 10 µM; MRGX1-HEK293 calcium flux, Fluo-4, BAM8-22 antagonism; active compounds read low;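 active = calcium-response B-score plate-corrected more than 3 library SD below zero, starting fluorescence within 5 deviations, no agonist response on first addition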;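 note: peak minus trough fluorescence over baseline after final BAM8-22 challenge near maximal dose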
RGS4 inh = human RGS4 inhibition; 0.45% of 310,000 active; AID 463165; B-score at 10 µM; P49798; HEK293 M3R/RGS4 inducible, Fluo-4 calcium flux; active compounds read high; triggered by carbachol at its EC20;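 active = B-score, a plate-corrected calcium signal, over three deviations above library mean, with baseline fluorescence within five deviations of library mean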;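 note: RGS4 expression induced by doxycycline in cells with stable M3 receptor; B-score is computed from the integrated fluorescence ratio over baseline after carbachol; higher B-score means a larger calcium signal and so more RGS4 inhibition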
Target sequence (P49798 whole entry, looked up): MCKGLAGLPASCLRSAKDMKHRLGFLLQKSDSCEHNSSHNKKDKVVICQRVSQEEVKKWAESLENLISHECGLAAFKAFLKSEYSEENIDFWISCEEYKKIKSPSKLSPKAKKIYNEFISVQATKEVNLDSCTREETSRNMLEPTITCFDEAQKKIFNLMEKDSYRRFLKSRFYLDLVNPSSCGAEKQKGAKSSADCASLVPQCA
RGS4 pot = potentiators or activators of RGS4. HEK293 M3R/inducible RGS4, carbachol calcium flux Fluo4; active compounds read low. B-score at 10 µM. 0.92% of 310,000 active. AID 463111;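 active = B-score of the integrated calcium signal more than 4 SD below the library mean, with starting fluorescence not abnormally high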;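 note: negative B-score means reduced calcium response which marks RGS4 activation or potentiation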
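Material: Inducible-RGS4 HEK293 cells carrying M3 receptor; also added: carbachol at ECmax as muscarinic agonist stimulus; incubation: compound preincubation 20 min at room temperature before agonist; signal: Fluo4-AM (2 µM) calcium-flux fluorescence, kinetic read; measure: integrated calcium ratio converted to B score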
Starred values were filed as active, the others as inactive; i = inactive; . = no result given. Compounds with a hit are over-represented: about 3.5% of the library has one in this group of screens.

SMILES	MrgX1 PAM	MrgX1 ag	MrgX1 antagonist	RGS4 inh	RGS4 pot
CCN(CC)c1ccc(/C=N/N=C(N)N)c(O)c1	7.75*	i	-5.53*	i	i
CS(=O)(=O)c1ccc2c(c1)sc1nc(=O)c(/C=C3/C=CC(=O)C(O)=C3)c(N)n12	27.7*	i	i	i	i
CC(C)=CCOc1ccc([C@@H]2COc3c(ccc4c3C=CC(C)(C)O4)C2)c(O)c1	i	i	i	i	-9.42*
CN(C)CCOC1c2ccccc2CSc2ccccc21 (configuration not stated)	i	i	i	i	-8.88*
COc1ccc2c(c1)C(=O)N(c1ccc(C)cc1)C(=O)C2	i	i	-4.81*	i	i
CN(Cc1ccccc1)c1ncc(C=O)s1	i	i	i	i	i
COc1ccc(C(=O)Nc2cc(C(C)=O)c(/C=C/N(C)C)oc2=O)cc1	i	i	-5.28*	i	i
Cc1ccc2nc(/C(C#N)=C/c3ccc(-c4ccccc4C(=O)O)o3)[nH]c2c1	i	33.4*	i	i	i
O=C(NCC1CCCO1)c1cc2nc(-c3ccco3)cc(C(F)(F)Cl)n2n1 (configuration not stated)	i	i	i	i	i
COc1cccc(NC(=O)C(c2ccccc2)N2CCCCC2)c1 (configuration not stated)	i	i	i	i	-7.03*
Cc1cccc(CSCc2ccc(C(=O)O)o2)c1	i	i	i	i	i
COc1cc2c(cc1OC)CN(Cc1cc(OC)c(O)c(OC)c1)CC2	i	i	i	i	i
CCOC(=O)C(=O)NNc1ccc(C)cc1	i	i	-9.02*	i	i
O=c1[nH]c2cc3c(cc2cc1CN(Cc1ccccc1)Cc1nnnn1Cc1ccco1)OCCO3	.	.	.	i	i
Cn1c(Cc2cccc3ccccc23)nnc1SCc1ccc([N+](=O)[O-])cc1	i	i	-8.59*	i	i
CC(C)(C)c1cc(C(=O)NNC(=O)Nc2cccc(Cl)c2)n(Cc2ccccc2)n1	i	i	i	i	i
O=C(NC1(C(F)(F)F)NC(=O)N(c2ccc(F)cc2)C1=O)c1cccs1 (configuration not stated)	i	i	i	i	i
O=S(=O)(c1ccc(Cl)cc1)N1CCN(Cc2c[nH]c3ccccc23)CC1	i	i	i	i	-7.55*
Cc1cc(SCC(=O)OCC(=O)NCC2CCCO2)c(C)cc1Br (configuration not stated)	i	i	i	i	i
Cc1ccc2[nH]c3c(c2c1)CN(C(=O)CN1CCN(c2cccc(C)c2C)CC1)CC3	i	i	i	i	i
COc1cc(N/C=C(\C(C)=O)c2ccccc2)cc(OC)c1	i	30*	i	.	.
CCC(C)NC(=O)c1ccc(CN2CCc3ccccc3C2)cc1 (configuration not stated)	i	i	i	i	-7.47*
Cc1ccc2c(c1)N(C(=O)CSc1nncn1C)C(C)(C)c1ssc(=S)c1-2	i	i	i	i	-8.71*
COc1ccc(CNC(=O)CN(C(=O)c2snc(C(N)=O)c2N)c2ccc(OC)c(OC)c2)cc1	i	i	i	i	i
Cc1ccc(C(=O)c2c(C)oc3c2C(=O)C(=O)c2ccccc2-3)cc1	i	i	i	i	-7.47*
SMILES	MrgX1 PAM	MrgX1 ag	MrgX1 antagonist	RGS4 inh	RGS4 pot
CC(CSc1nc2ccccc2s1)Cn1c(N2CCCC2)nc2c1c(=O)[nH]c(=O)n2C (configuration not stated)	i	i	i	i	i
COc1cc(C(=O)OCC(=O)NCc2ccc(F)cc2)ccc1OCC(C)C	i	i	i	i	i
Clc1ccc(OCCCCN2CCCCC2)cc1	i	i	i	i	-7.14*
CCCc1cc(C(=O)N2CCN(C(c3ccccc3)c3ccccc3)CC2)no1	i	i	i	i	-7.43*
COc1ccc(/C=C(\CC(=O)O)c2nc3ccccc3s2)cc1O	i	i	i	i	i
N#CC1(C#N)[C@@H](C(=O)C23CC4CC(CC(C4)C2)C3)C12CCOCC2	i	i	-6.56*	i	i
CC(=O)C(Sc1ncnc2sc3c(c12)CCCC3)C(C)=O	i	i	i	i	i
O=C(Nc1cccc(-c2nn[nH]n2)c1)c1csc2c1CCCC2	i	i	i	i	i
COc1cc2c(cc1OC)/C(=C/C(=O)c1ccc(OC)c([N+](=O)[O-])c1)NCC2	i	i	-4.58*	i	-7.29*
O=C(/C=C/c1ccco1)NC(=S)Nc1nc(-c2ccc3ccccc3c2)cs1	i	i	-6.57*	i	i
C=CCSc1nc(Oc2ccccc2)c2sccc2n1	i	i	i	i	i
CCN(CC)CCNC(=O)CCCNC(=O)Cn1cnc2sc(C)c(C)c2c1=O	i	i	-9.13*	i	i
Cc1ccc(C(=O)C2=C(O)C(=O)N(Cc3ccco3)C2c2cccc(Br)c2)o1 (configuration not stated)	i	i	i	i	i
CCC1S/C(=N/N=C/c2ccco2)N(Cc2ccccc2C)C1=O (configuration not stated)	i	i	i	i	i
CCC(=O)N1CCc2cc(S(=O)(=O)NCCC(=O)N3CCN(c4ccccc4)CC3)ccc21	i	i	i	i	i
O=C(Nc1ccc(NC(=O)C2CCCCC2)nc1)c1cccs1	i	i	i	i	i
CC1CCN(CCCCOc2ccc(C(=O)c3ccccc3)cc2)CC1	i	i	i	i	-9.56*
CCN(CC)CCN(C)C(=O)CCc1nnc(-c2ccc(C)s2)o1	i	i	-6.63*	i	i
c1ccc2c(c1)C(=NCC1CCCO1)NC2=NCC1CCCO1 (configuration not stated)	i	i	i	i	i
